ChEMBL document CHEMBL1165943, “Design and synthesis of new anticancer pyrimidines with multiple-kinase inhibitory effect” (Bioorg Med Chem, 2010)
pIC50: −log10 of the molar value. The source made the active and inactive calls. The calls are words filed in the database; no cut-off is given here.

Columns and labels:
K562 = assay: Cytotoxicity against human K562 cells assessed as cell growth at 1 uM after 48 hrs by sulforhodamine B assay; format: functional; conditions: K562, 48 h, read-out: Activity
KM12 = assay: Growth inhibition of human KM12 cells after 48 hrs by sulforhodamine B assay; format: functional, cell-based; conditions: KM12, 48 h; for CC50: read-out: LC50 (the source's name)
In short: (§1)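 Cells grown in RPMI 1640 with 5% FBS and 2 mM L-glutamine, seeded at 5,000–40,000 cells/well according to doubling time. After 24 h, time-zero plates are TCA-fixed. Five concentrations (10-fold or ½log dilutions, DMSO stocks) are applied for 48 h at 37 °C, 5% CO₂. Cells are TCA-fixed, SRB-stained and read at 515 nm. IC₅₀ is taken from [(Ti−Tz)/(C−Tz)]×100 = 50.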

OVCAR-4 = assay: Cytotoxicity against human OVCAR4 cells assessed as cell growth at 10 uM after 48 hrs by sulforhodamine B assay; format: functional; conditions: OVCAR-4, 48 h, read-out: Activity
COLO 205 = assay: Cytotoxicity against human COLO205 cells assessed as cell growth at 100 nM after 48 hrs by sulforhodamine B assay; format: functional; conditions: COLO 205, 48 h, read-out: Activity
In short: (§2)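 Cells grown in RPMI 1640 with 5% FBS and 2 mM L-glutamine, seeded at 5,000–40,000 cells/well by doubling time. Time-zero plates TCA-fixed after 24 h. Five concentrations (10-fold or half-log dilutions from DMSO stock) added; 48 h at 37 °C, 5% CO2. Cold TCA fixation (final 10%, 60 min, 4 °C), 0.4% SRB stain, dye solubilized in 10 mM trizma base, A515.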

U-251 = assay: Cytotoxicity against human U251 cells assessed as cell growth at 100 nM after 48 hrs by sulforhodamine B assay; format: functional; conditions: U-251, 48 h, read-out: Activity
NCI-H460 = assay: Cytotoxicity against human NCI-H460 cells assessed as cell growth at 0.01 uM after 48 hrs by sulforhodamine B assay; format: functional; conditions: NCI-H460, 48 h, read-out: Activity
HCT-15 [1] = assay: Growth inhibition of human HCT15 cells after 48 hrs by sulforhodamine B assay; format: functional, cell-based; conditions: HCT-15, 48 h; for CC50: read-out: LC50 (the source's name); in short: as §1
T47D [2] = assay: Cytotoxicity against human T47D cells assessed as cell growth at 1 uM after 48 hrs by sulforhodamine B assay; format: functional; conditions: read-out: Activity
A498 [3] = assay: Cytotoxicity against human A498 cells assessed as cell growth at 0.01 uM after 48 hrs by sulforhodamine B assay; format: functional; conditions: A498, 48 h, read-out: Activity; in short: as §2
SN12C = assay: Cytotoxicity against human SN12C cells assessed as cell growth at 0.01 uM after 48 hrs by sulforhodamine B assay; format: functional; conditions: read-out: Activity
[4] = Growth inhibition of human Hs 578T cells after 48 hrs by sulforhodamine B assay; format: functional, cell-based; conditions: for CC50: read-out: LC50 (the source's name); in short: as §1
M14 [5] = assay: Cytotoxicity against human M14 cells assessed as cell growth at 0.01 uM after 48 hrs by sulforhodamine B assay; format: functional; conditions: M14, 48 h, read-out: Activity
TK-10 [6] = assay: Cytotoxicity against human TK10 cells assessed as cell growth at 0.01 uM after 48 hrs by sulforhodamine B assay; format: functional; conditions: TK-10, 48 h, read-out: Activity
HT-29 = assay: Cytotoxicity against human HT-29 cells assessed as cell growth at 0.01 uM after 48 hrs by sulforhodamine B assay; format: functional; conditions: HT-29, 48 h, read-out: Activity
SF-295 = assay: Growth inhibition of human SF295 cells after 48 hrs by sulforhodamine B assay; format: functional, cell-based; conditions: SF-295, 48 h; for CC50: read-out: LC50 (the source's name); in short: as §1
HOP-62 = assay: Cytotoxicity against human HOP62 cells assessed as cell growth at 10 uM after 48 hrs by sulforhodamine B assay; format: functional; conditions: HOP-62, 48 h, read-out: Activity
UACC-62 = assay: Cytotoxicity against human UACC62 cells assessed as cell growth at 10 uM after 48 hrs by sulforhodamine B assay; format: functional; conditions: UACC-62, 48 h, read-out: Activity
SNB-75 [7] = assay: Cytotoxicity against human SNB75 cells assessed as cell growth at 0.001 uM after 48 hrs by sulforhodamine B assay; format: functional; conditions: SNB-75, 48 h, read-out: Activity
A498 [8] = assay: Cytotoxicity against human A498 cells assessed as cell growth at 100 nM after 48 hrs by sulforhodamine B assay; format: functional; conditions: A498, 48 h, read-out: Activity; in short: as §2
HCT-15 [9] = assay: Cytotoxicity against human HCT15 cells assessed as cell growth at 0.001 uM after 48 hrs by sulforhodamine B assay; format: functional; conditions: HCT-15, 48 h, read-out: Activity
M14 [10] = assay: Cytotoxicity against human M14 cells assessed as cell growth at 1 uM after 48 hrs by sulforhodamine B assay; format: functional; conditions: M14, 48 h, read-out: Activity
TK-10 [11] = assay: Cytotoxicity against human TK10 cells assessed as cell growth at 10 uM after 48 hrs by sulforhodamine B assay; format: functional; conditions: TK-10, 48 h, read-out: Activity
SK-MEL-2 [12] = assay: Cytotoxicity against human SK-MEL-2 cells assessed as cell growth at 1 uM after 48 hrs by sulforhodamine B assay; format: functional; conditions: SK-MEL-2, 48 h, read-out: Activity
SK-OV-3 = assay: Cytotoxicity against human SKOV3 cells assessed as cell growth at 10 uM after 48 hrs by sulforhodamine B assay; format: functional; conditions: SK-OV-3, 48 h, read-out: Activity
SK-MEL-2 [13] = assay: Growth inhibition of human SK-MEL-2 cells after 48 hrs by sulforhodamine B assay; format: functional, cell-based; conditions: SK-MEL-2, 48 h; for CC50: read-out: LC50 (the source's name); in short: as §1
NCI-H522 = assay: Growth inhibition of human NCI-H522 cells after 48 hrs by sulforhodamine B assay; format: functional, cell-based; conditions: NCI-H522, 48 h; for CC50: read-out: LC50 (the source's name); in short: as §1
T47D [14] = assay: Cytotoxicity against human T47D cells assessed as cell growth at 0.01 uM after 48 hrs by sulforhodamine B assay; format: functional; conditions: read-out: Activity
SF-539 = assay: Cytotoxicity against human SF539 cells assessed as cell growth at 100 nM after 48 hrs by sulforhodamine B assay; format: functional; conditions: SF-539, 48 h, read-out: Activity
SNB-75 [15] = assay: Cytotoxicity against human SNB75 cells assessed as cell growth at 100 nM after 48 hrs by sulforhodamine B assay; format: functional; conditions: SNB-75, 48 h, read-out: Activity
HCT-15 [16] = assay: Cytotoxicity against human HCT15 cells assessed as cell growth at 1 uM after 48 hrs by sulforhodamine B assay; format: functional; conditions: HCT-15, 48 h, read-out: Activity
ACHN = assay: Cytotoxicity against human ACHN cells assessed as cell growth at 10 uM after 48 hrs by sulforhodamine B assay; format: functional; conditions: read-out: Activity; in short: as §2
HOP-92 = assay: Growth inhibition of human HOP92 cells after 48 hrs by sulforhodamine B assay; format: functional, cell-based; in short: as §1

Q: What does the source list for CC(=O)c1ccccc1-c1ccc(-c2ccnc(NC(=O)Nc3cc(N4CCOCC4)cc(C(F)(F)F)c3)n2)cn1?
A: growth at 1 µM (K562): 79%; GI50 (KM12): > 100 µM; pIC50 (KM12): < 4.00; TGI (KM12): > 100 µM; CC50 (KM12): > 100 µM; growth at 10 µM (OVCAR-4): 91%; growth at 0.1 µM (COLO 205): 107%; growth at 0.1 µM (U-251): 93%; growth at 0.01 µM (NCI-H460): 110%; GI50 (HCT-15 [1]): > 100 µM; pIC50 (HCT-15 [1]): < 4.00; TGI (HCT-15 [1]): > 100 µM; CC50 (HCT-15 [1]): > 100 µM; growth at 1 µM (T47D [2]): 60%; growth at 0.01 µM (A498 [3]): 83%; growth at 0.01 µM (SN12C): 88%; GI50 [4]: > 100 µM; pIC50 [4]: 5.54; TGI [4]: > 100 µM; CC50 [4]: > 100 µM; growth at 0.01 µM (M14 [5]): 95%; growth at 0.01 µM (TK-10 [6]): 117%; growth at 0.01 µM (HT-29): 105%; GI50 (SF-295): 40.2 µM; pIC50 (SF-295): 5.04; TGI (SF-295): > 100 µM; CC50 (SF-295): > 100 µM; growth at 10 µM (HOP-62): 19%; growth at 10 µM (UACC-62): 63%; growth at 0.001 µM (SNB-75 [7]): 88%; growth at 0.1 µM (A498 [8]): 72%; growth at 0.001 µM (HCT-15 [9]): 98%; growth at 1 µM (M14 [10]): 9%; growth at 10 µM (TK-10 [11]): 27%; growth at 1 µM (SK-MEL-2 [12]): 65%; growth at 10 µM (SK-OV-3): 41%; GI50 (SK-MEL-2 [13]): > 100 µM; pIC50 (SK-MEL-2 [13]): 4.80; TGI (SK-MEL-2 [13]): 75.5 µM; CC50 (SK-MEL-2 [13]): > 100 µM; GI50 (NCI-H522): > 100 µM; pIC50 (NCI-H522): 4.20; TGI (NCI-H522): > 100 µM; CC50 (NCI-H522): > 100 µM; growth at 0.01 µM (T47D [14]): 102%; growth at 0.1 µM (SF-539): 88%; growth at 0.1 µM (SNB-75 [15]): 89%; growth at 1 µM (HCT-15 [16]): 88%; growth at 10 µM (ACHN): 15%; TGI (HOP-92): inactive; GI50 (HOP-92; Homo sapiens, HOP-92, 48 h): 4.29 µM; pIC50 (HOP-92; Homo sapiens, HOP-92, 48 h, read-out: IC50): 5.53; CC50 (HOP-92; Homo sapiens, HOP-92, 48 h, read-out: LC50 (the source's name)): > 100 µM

Q: What does the source list for CC(=O)Nc1cccc(-c2ccc(-c3ccnc(NC(=O)Nc4cc(C(F)(F)F)cc(C(F)(F)F)c4)n3)cn2)c1.Cl?
A: growth at 1 µM (K562): -1%; GI50 (KM12): 2.59 µM; pIC50 (KM12): 5.59; TGI (KM12): 8.01 µM; CC50 (KM12): 27.9 µM; growth at 10 µM (OVCAR-4): -87%; growth at 0.1 µM (COLO 205): 96%; growth at 0.1 µM (U-251): 85%; growth at 0.01 µM (NCI-H460): 93%; GI50 (HCT-15 [1]): 3.62 µM; pIC50 (HCT-15 [1]): 5.44; TGI (HCT-15 [1]): 15 µM; CC50 (HCT-15 [1]): 45.1 µM; growth at 1 µM (T47D [2]): -3%; growth at 0.01 µM (A498 [3]): 92%; growth at 0.01 µM (SN12C): 96%; GI50 [4]: 7.52 µM; pIC50 [4]: 5.12; TGI [4]: > 100 µM; CC50 [4]: > 100 µM; growth at 0.01 µM (M14 [5]): 92%; growth at 0.01 µM (TK-10 [6]): 102%; growth at 0.01 µM (HT-29): 100%; GI50 (SF-295): 1.27 µM; pIC50 (SF-295): 5.90; TGI (SF-295): 6.19 µM; CC50 (SF-295): > 100 µM; growth at 10 µM (HOP-62): -36%; growth at 10 µM (UACC-62): 100%; growth at 0.001 µM (SNB-75 [7]): 57%; growth at 0.1 µM (A498 [8]): 64%; growth at 0.001 µM (HCT-15 [9]): 96%; growth at 1 µM (M14 [10]): -68%; growth at 10 µM (TK-10 [11]): -54%; growth at 1 µM (SK-MEL-2 [12]): 35%; growth at 10 µM (SK-OV-3): -63%; GI50 (SK-MEL-2 [13]): 5.65 µM; pIC50 (SK-MEL-2 [13]): 5.25; TGI (SK-MEL-2 [13]): 19.8 µM; CC50 (SK-MEL-2 [13]): 52.4 µM; GI50 (NCI-H522): 1.71 µM; pIC50 (NCI-H522): 5.77; TGI (NCI-H522): 5.85 µM; CC50 (NCI-H522): 35.3 µM; growth at 0.01 µM (T47D [14]): 80%; growth at 0.1 µM (SF-539): 86%; growth at 0.1 µM (SNB-75 [15]): 67%; growth at 1 µM (HCT-15 [16]): 18%; growth at 10 µM (ACHN): -84%; LC50 (HOP-92): inactive; TGI (HOP-92): inactive; IC50 (HOP-92; hop-92): Not Active
